# Test results from ChEMBL document CHEMBL1143912, “Synthesis and anti-HIV evaluation of novel 1,3-disubstituted thieno[3,2-c][1,2,6]thiadiazin-4(3H)-one 2,2-dioxides(TTDDs)” (Bioorg Med Chem, 2008).
# The source made the active and inactive calls. No cut-off for these calls is given here.
# What was measured:
# [1] = Cytotoxicity against human MT4 cells after 4 days by MTT assay; type: cell-based
# In short: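 Uninfected MT-4 cells were run in parallel with the antiviral assay, exposed to serial compound concentrations (DMSO stocks, 10 mg/ml) for 4 days at 37 °C, with viability read by MTT. CC50 is the concentration cutting mock-infected cell viability by 50%. ">" marks the highest concentration tested that was still non-cytotoxic. Values are means of at least two experiments.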
# [2] = Selectivity index, Ratio of CC50 for human MT4 cells to EC50 for HIV1 3B; type: functional
# In short: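 SI is CC50 in mock-infected MT-4 cells divided by EC50 against HIV-1 IIIB. Both come from the same 4-day MTT assay run in parallel in infected (MOI 0.02) and uninfected cells, each as the mean of at least two experiments.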
# [3] = test system: Human immunodeficiency virus 2; assay: Antiviral activity against HIV2 ROD assessed as inhibition of virus-induced cytopathogenicity in MT4 cells after 4 days by MTT assay; type: functional, organism-based
# In short: (§1)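 MT-4 cells at 1 × 10⁵ cells/mL infected at MOI 0.02, then immediately plated into wells holding serial concentrations of compound (DMSO stocks, 10 mg/ml). Incubated 4 days at 37 °C, then viable cells read by MTT. EC50 is the concentration protecting 50% of infected cells from viral cytopathicity. Values are means of at least two separate experiments.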
# [4] = test system: Human immunodeficiency virus 1; assay: Antiviral activity against HIV1 3B assessed as inhibition of virus-induced cytopathogenicity in MT4 cells after 4 days by MTT assay; type: functional, organism-based; settings: Human immunodeficiency virus 1, 3B, MT4, 96 h; in short: as §1
Compound,CC50 at 96 h [1] [µM],Ratio CC50/EC50 [2],Activity [3],EC50 [4] [µM]
O=C1c2sccc2N(Cc2ccc(Br)cc2)S(=O)(=O)N1Cc1ccccc1,6.6,<1,inactive,> 6.6
O=C1c2sccc2N(Cc2ccccc2Br)S(=O)(=O)N1Cc1ccccc1,> 270,>37,inactive,7.3
N#Cc1ccccc1CN1c2ccsc2C(=O)N(Cc2ccccc2)S1(=O)=O,> 306,>59,inactive,5.1
O=C1c2sccc2N(Cc2ccc(Cl)cc2)S(=O)(=O)N1Cc1ccccc1,8.2,<1,inactive,> 8.2
N#CCN1c2ccsc2C(=O)N(Cc2ccccc2)S1(=O)=O,5.7,<1,inactive,> 5.7
O=C1c2sccc2N(Cc2ccc([N+](=O)[O-])cc2)S(=O)(=O)N1Cc1ccccc1,268,<1,inactive,> 268
O=C1c2sccc2N(Cc2ccccc2)S(=O)(=O)N1Cc1ccccc1,37.5,<1,inactive,> 37.5
O=C1c2sccc2N(Cc2ccccc2Cl)S(=O)(=O)N1Cc1ccccc1,> 299,>62,inactive,4.8
N#CCN1C(=O)N(Cc2ccccc2)S(=O)(=O)c2cscc21,503,559,–,0.9
Cc1ccnc2c1NC(=O)c1cccnc1N2C1CC1 [NEVIRAPINE],683,22767,–,0.03
Cc1cn([C@H]2C[C@H](N=[N+]=[N-])[C@@H](CO)O2)c(=O)[nH]c1=O [ZIDOVUDINE],35.6,50587,–,0.0007
N#Cc1cccc(CN2c3ccsc3C(=O)N(Cc3ccccc3)S2(=O)=O)c1,> 306,>76,inactive,4
O=C1c2sccc2N(Cc2ccc(Cl)cc2Cl)S(=O)(=O)N1Cc1ccccc1,247,5,inactive,52.1
O=C1c2sccc2NS(=O)(=O)N1Cc1ccccc1,374,<1,inactive,> 374
N#Cc1ccc(CN2c3ccsc3C(=O)N(Cc3ccccc3)S2(=O)=O)cc1,8.5,<1,inactive,> 8.5
O=C1N(Cc2ccccc2Cl)c2cscc2S(=O)(=O)N1Cc1ccccc1,> 119,>1190,–,0.1
CN1c2ccsc2C(=O)N(Cc2ccccc2)S1(=O)=O,202,3,inactive,71
O=C1c2sccc2N(Cc2cccc(Cl)c2)S(=O)(=O)N1Cc1ccccc1,> 299,>51,inactive,5.9
